Consider 45 molecules from ChEMBL document CHEMBL1129950, “Structural requirements for binding of anandamide-type compounds to the brain cannabinoid receptor” (J Med Chem, 1997).

Bounds are passed on as bounds.

One may read the Ki as the dissociation constant of the complex between target and ligand, obtained from inhibition or displacement.

Test [1] deals with Cannabinoid receptor 1 (Rattus norvegicus, UniProt P20272). The test is described as follows: In vitro binding affinity was determined against rat brain Cannabinoid receptor 1. A digest of the protocol: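 Drug was serially diluted in 5 mg/mL fatty-acid-free BSA. Final 1 mL held 45 mM Tris-HCl, 2.7 mM MgCl2, 0.9 mM EDTA and 0.58 mg BSA. Incubation was 30 °C, 90 min. Bound ligand was separated by centrifugation, and pellet tips were scintillation-counted. Ki came from displacement.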

Test [2] concerns the target T1, Cannabinoid receptor 1 (Homo sapiens, UniProt P21554). As to the kind of experiment: Binding affinity against the cloned human Cannabinoid receptor 1.
In test [3] the target is T1, Cannabinoid receptor 1. The test is described as follows: Binding affinity against the cannabinoid receptor. In a few lines: (§1)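 Whole rat brain synaptosomal membranes (2.4-3.8 µg protein) were competed against 38-48 fmol [3H]HU-243. Drug was serially diluted in 5 mg/mL fatty-acid-free BSA. Final 1 mL held 45 mM Tris-HCl, 2.7 mM MgCl2, 0.9 mM EDTA and 0.58 mg BSA. Incubation was 30 °C, 90 min. Bound ligand was separated by centrifugation, and pellet tips were scintillation-counted. Ki came from displacement.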

Test [4] deals with T1, Cannabinoid receptor 1. As to the kind of experiment: Binding affinity against the Cannabinoid receptor 1 in the presence of PMSF (experiment 2).
The target of test [5] is T1, Cannabinoid receptor 1. As to the kind of experiment: Binding affinity against the cannabinoid receptor (expt 1). In a few lines:
as §1

Test [6] deals with T1, Cannabinoid receptor 1. The test is described as follows: Binding affinity against the cannabinoid receptor in the presence of PMSF.
Test [7] deals with T1, Cannabinoid receptor 1. As to the kind of experiment: Binding affinity against the cannabinoid receptor in the presence of PMSF (experiment 2).
In test [8] the target is T1, Cannabinoid receptor 1. As to the kind of experiment: Binding affinity against the cannabinoid receptor in the presence of PMSF (expt 1).
The target in test [9] is T1, Cannabinoid receptor 1. The test is described as follows: Binding affinity against the cloned human Cannabinoid receptor 1; no activity.
In test [10] the target is T1, Cannabinoid receptor 1. As to the kind of experiment: Binding affinity against the cannabinoid receptor in the presence of PMSF (expt 3).

T1 sequence (P21554 whole entry): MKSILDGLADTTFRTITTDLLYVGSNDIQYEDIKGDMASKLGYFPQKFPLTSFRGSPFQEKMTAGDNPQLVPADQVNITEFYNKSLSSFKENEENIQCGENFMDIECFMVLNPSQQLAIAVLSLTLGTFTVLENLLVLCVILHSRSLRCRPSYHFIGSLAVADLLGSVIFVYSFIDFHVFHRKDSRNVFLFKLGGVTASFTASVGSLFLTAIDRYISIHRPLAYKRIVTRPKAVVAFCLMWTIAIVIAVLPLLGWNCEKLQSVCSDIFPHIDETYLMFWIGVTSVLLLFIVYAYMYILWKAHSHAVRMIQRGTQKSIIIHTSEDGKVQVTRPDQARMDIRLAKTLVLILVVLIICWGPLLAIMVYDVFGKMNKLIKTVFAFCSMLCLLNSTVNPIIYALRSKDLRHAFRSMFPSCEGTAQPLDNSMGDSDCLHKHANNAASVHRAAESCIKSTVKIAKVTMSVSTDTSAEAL
Chain of Cannabinoid receptor 1 (Rattus norvegicus, UniProt P20272) (P20272 whole entry): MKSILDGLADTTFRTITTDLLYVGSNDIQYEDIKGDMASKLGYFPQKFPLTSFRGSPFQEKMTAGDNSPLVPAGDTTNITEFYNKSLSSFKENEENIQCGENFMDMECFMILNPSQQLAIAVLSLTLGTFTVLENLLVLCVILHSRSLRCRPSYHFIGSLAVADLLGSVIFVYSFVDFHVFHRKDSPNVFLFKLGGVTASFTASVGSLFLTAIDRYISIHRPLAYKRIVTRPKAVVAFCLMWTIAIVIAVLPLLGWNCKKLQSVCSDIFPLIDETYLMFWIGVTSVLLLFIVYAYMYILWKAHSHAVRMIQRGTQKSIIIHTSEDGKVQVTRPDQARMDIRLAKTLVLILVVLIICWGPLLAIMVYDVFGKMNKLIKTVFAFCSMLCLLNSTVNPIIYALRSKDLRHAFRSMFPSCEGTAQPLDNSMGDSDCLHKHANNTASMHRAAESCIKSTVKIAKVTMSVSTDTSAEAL

In the case of `CCCCC/C=C\C/C=C\C/C=C\C/C=C\CCCC(=O)NC(C)(C)CC`, the Ki on Cannabinoid receptor 1 [1] (read-out: Ki) is 447 nM.

For `CCCCC/C=C\C/C=C\C/C=C\C/C=C\CCCC(=O)N(CC)CCO`, the inhibition constant (Ki) on Cannabinoid receptor 1 [1] (read-out: Ki) is above 10000 nM. With `CCCCC/C=C\C/C=C\C/C=C\C/C=C\CCCC(N)=O` [ARACHIDONAMIDE], the Ki on Cannabinoid receptor 1 [2] was 9600 nM; at Cannabinoid receptor 1 [1] (read-out: Ki) it was above 1000 nM. For the molecule `CCCCC/C=C\C/C=C\C/C=C\C/C=C\CCCC(=O)N(CC)CC`, the Ki on Cannabinoid receptor 1 [1] (read-out: Ki) was above 1000 nM. For `CC/C=C/C/C=C\C/C=C\CCCCCCCCCC(=O)NCCO`, the Ki on Cannabinoid receptor 1 [1] (read-out: Ki) is above 10000 nM.

Consider `CCCCC/C=C\C/C=C\C/C=C\C/C=C\CCCC(=O)NCCN(CC)CC`, for which the Ki at Cannabinoid receptor 1 [1] (read-out: Ki) was above 1000 nM.

As for `CC/C=C/C/C=C\C/C=C\C/C=C\C/C=C\C/C=C/CCC(=O)NCCO`, affinity at Cannabinoid receptor 1 [2] was put at a Ki of 12200 nM. On Cannabinoid receptor 1 [3], `CCCCC/C=C\C/C=C\C/C=C\CCCCCCC(=O)NCCO` registered an inhibitory constant (Ki) of 598 nM. Turning to `CCCCC/C=C\C/C=C\C/C=C\C/C=C\CCC(C)C(=O)NCCC` (configuration not stated), at Cannabinoid receptor 1 [1] (read-out: Ki), the Ki was found to be 7.4 nM. As to `CCCCC/C=C\C/C=C\C/C=C\C/C=C\CCCC(=O)NC`, on Cannabinoid receptor 1 [1] (read-out: Ki), the Ki worked out at 60 nM.

Take `CCCCC/C=C\C/C=C\CCCCCCCC(=O)NCCO` (stereo in doubt; 37) [LINOLEOYLETHANOLAMIDE]: on Cannabinoid receptor 1 [2], the Ki was above 41400 nM. Regarding `CC/C=C/C/C=C\C/C=C\C/C=C\CCCCC(=O)NCCO`, the Ki on Cannabinoid receptor 1 [1] (read-out: Ki) was above 1000 nM. Same read-out and setting: under `CCCCC/C=C\C/C=C\C/C=C\C/C=C\CCCC(=O)NC(C)(C)CO` stands 162 nM. Still for that read-out and setting: with `CCCCC/C=C\C/C=C\C/C=C\C/C=C\CCCC(=O)NC(C)C(O)c1ccccc1` (configuration not stated) the figure was above 1000 nM; with `CCCCC/C=C\C/C=C\CCCCCCCCCC(=O)NCCO`, 1500 nM. Same read-out and setting: with `CCCCC/C=C\C/C=C\C/C=C\C/C=C\CCCC(=O)NC(C)C` the figure was 13.6 nM; with `CCCCC/C=C\C/C=C\C/C=C\C/C=C\CCCC(=O)NO`, above 1000 nM. In the case of `CCCCC/C=C\C/C=C\C/C=C\C/C=C\CCCC(=O)N(C)CCO`, the Ki at Cannabinoid receptor 1 [4] was 4980 nM; on Cannabinoid receptor 1 [5] it was 5240 nM; on Cannabinoid receptor 1 [1] (read-out: Ki) it was above 10000 nM. For `CCCCCC#CCC#CCC#CCC#CCCCC(=O)NCCO`, the Ki entry at Cannabinoid receptor 1 [1] is “Not Active”. Turning to `CCCCC/C=C\C/C=C\C/C=C\C/C=C\CCCC(=O)NCCCC`, the figures for the Ki at Cannabinoid receptor 1 [3] and at Cannabinoid receptor 1 [1] (read-out: Ki) were 30 nM and 236 nM, respectively. As to `CCCCC/C=C\C/C=C\C/C=C\C/C=C\CCCC(=O)NCCC(C)C`, the Ki at Cannabinoid receptor 1 [6] was 1860 nM; at Cannabinoid receptor 1 [1] (read-out: Ki), 575 nM. `CCCCC/C=C\C/C=C\C/C=C\C/C=C\CCC(C)(C)C(=O)NC(C)C`: the inhibition constant (Ki) at Cannabinoid receptor 1 [1] (read-out: Ki) is 7.2 nM.

`CCCCC/C=C\C/C=C\C/C=C\C/C=C\CCCC(=O)NC(C)(C)C`: the inhibitory constant (Ki) at Cannabinoid receptor 1 [1] (read-out: Ki) came out at 139 nM.

Turning to `CCCCC/C=C\C/C=C\C/C=C\C/C=C\CCCC(=O)N(CCC)CCO`, the Ki at Cannabinoid receptor 1 [1] (read-out: Ki) was above 10000 nM.

Consider `CCCCC/C=C\C/C=C\C/C=C\C/C=C\CCCC(=O)NCCC`, for which the Ki on Cannabinoid receptor 1 [3] came to 7.3 nM; at Cannabinoid receptor 1 [1] (read-out: Ki) it was 11.7 nM.

`CCCCC/C=C\C/C=C\C/C=C\C/C=C\CCC(C)(C)C(=O)NCCO`: the inhibition constant Ki at Cannabinoid receptor 1 [3] worked out at 41 nM; on Cannabinoid receptor 1 [7], 47 nM; at Cannabinoid receptor 1 [8], 47 nM; at Cannabinoid receptor 1 [1] (read-out: Ki), 25.5 nM.

Take `CCCCC/C=C\C/C=C\C/C=C\C/C=C\CCCC(=O)NCCOP(=O)(O)O`: the inhibition constant Ki at Cannabinoid receptor 1 [1] (read-out: Ki) amounted to 191 nM. Still for that read-out and setting: under `CCCCC/C=C\C/C=C\C/C=C\C/C=C\CCCC(=O)NCC(=O)O` [ARACHIDONOYL GLYCINE] stands above 10000 nM; under `CCCCC/C=C\C/C=C\C/C=C\C/C=C\CCCC(=O)N[C@@H](C)CC`, 377 nM.

In the case of `CCCCC/C=C\C/C=C\C/C=C\C/C=C\CCC(C)(C)C(=O)N[C@H](C)CO`, on Cannabinoid receptor 1 [1] (read-out: Ki), the inhibitory constant (Ki) stood at 31.1 nM. On to `CCCCCCCC/C=C\CCCCCCCCCC(=O)NCCO`, for which the Ki was above 10000 nM at Cannabinoid receptor 1 [7] and above 1000 nM on Cannabinoid receptor 1 [1] (read-out: Ki).

`CCCCCCCCCCCCCCCC(=O)NCCO` [PALMIDROL]: the Ki entry on Cannabinoid receptor 1 [1] and on Cannabinoid receptor 1 [9] was “Not Active” in each case. Turning to `CCCCC/C=C\C/C=C\C/C=C\C/C=C\CCCC(=O)NC(CO)C(=O)O` (configuration not stated), the Ki at Cannabinoid receptor 1 [1] (read-out: Ki) was above 10000 nM. Still for that read-out and setting: with `CCCCC/C=C\C/C=C\C/C=C\C/C=C\CCC(C)(C)C(=O)NCCC` the figure was 6.9 nM. On to `CCCCC/C=C\C/C=C\C/C=C\C/C=C\CCC(C)C(=O)NC(C)C` (configuration not stated), for which the Ki on Cannabinoid receptor 1 [1] (read-out: Ki) was 8.4 nM. Still for that read-out and setting: under `CCCCC/C=C\C/C=C\C/C=C\C/C=C\CCCC(=O)N(C)C` stands above 1000 nM. Turning to `CCCCC/C=C\C/C=C\C/C=C\C/C=C\CCCC(=O)NCCCO`, the inhibition constant Ki at Cannabinoid receptor 1 [3] stood at 13 nM; on Cannabinoid receptor 1 [2], 364 nM; on Cannabinoid receptor 1 [6], 189 nM. On to `CCCCC/C=C\C/C=C\C/C=C\C/C=C\CCC(C)(C)C(=O)N[C@@H](C)CO`, for which the inhibitory constant (Ki) at Cannabinoid receptor 1 [1] (read-out: Ki) was 191 nM.

For `CCCCC/C=C\C/C=C\C/C=C\C/C=C\CCCC(=O)NCCCCC`, at Cannabinoid receptor 1 [1] (read-out: Ki), the Ki was above 1000 nM. As to `CC/C=C/C/C=C\C/C=C\C/C=C\C/C=C/CCCC(=O)NCCO`, the figures for the Ki on Cannabinoid receptor 1 [7] and at Cannabinoid receptor 1 [1] (read-out: Ki) were 1470 nM and 162 nM, respectively. For the molecule `CCCCC/C=C\C/C=C\C/C=C\C/C=C\CCCC(=O)NCCOC`, the inhibitory constant (Ki) at Cannabinoid receptor 1 [3] amounted to 650 nM; on Cannabinoid receptor 1 [6], 1820 nM; on Cannabinoid receptor 1 [1] (read-out: Ki), 85.2 nM. As to `CCCCC/C=C\C/C=C\C/C=C\C/C=C\CCC(C)(C)C(=O)NC[C@H](C)O`, the inhibitory constant (Ki) at Cannabinoid receptor 1 [1] (read-out: Ki) worked out at 46.6 nM. For the molecule `CCCCC/C=C\C/C=C\C/C=C\C/C=C\CCCC(=O)N[C@H](C)CC`, at Cannabinoid receptor 1 [1] (read-out: Ki), the inhibition constant (Ki) turned out to be 240 nM. Regarding `CC/C=C/C/C=C\C/C=C\CCCCCCCC(=O)NCCO`, at Cannabinoid receptor 1 [1], the Ki entry is “Not Active”.

For the molecule `CCCCC/C=C\C/C=C\C/C=C\C/C=C\CCC(C)C(=O)NCCO` (configuration not stated), the Ki on Cannabinoid receptor 1 [10] and at Cannabinoid receptor 1 [8] was 53 nM in each case.
